The results in this text go back to ChEMBL document CHEMBL1133101, “7-Methyl-6,7,8,9,14,15-hexahydro-5H-benz[d]indolo[2,3-g]azecine: a new heterocyclic system and a new lead compound for dopamine receptor antagonists” (J Med Chem, 2000).

The target of assay [1] is D(2) dopamine receptor (Rattus norvegicus) (UniProt P61169). The assay is described as follows: Percent decrease in Dopamine receptor D2 binding using spiperone. Also noted: scale not given: the % may be the effect or the level left. An outline of the steps:
(§1)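 Preliminary screen of receptors isolated from rat or pig tissues, run with minor changes to standard procedures. Each compound was tested at a single fixed concentration for each receptor. The read-out was the percent decrease in binding of the named radioligand.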

Assay [2] deals with Sulfonylurea receptors; K-ATP channels (Homo sapiens) (UniProt Q14654+O60706+Q09428+Q15842). The assay is described as follows: Percent inhibition of glibenclamide binding to K+ channel. The assay is classed as protein-complex assay. Set-up: concentration or dose not given beside the values. Summed up: as §1
Assay [3] addresses Angiotensin II receptor (Homo sapiens) (UniProt P30556+P50052). Nature of the assay: Percent decrease of Angiotensin II receptor binding. The assay is classed as protein assay. Set-up: concentration or dose not given beside the values. An outline of the steps: as §1
Assay [4] addresses Neuronal acetylcholine receptor (Rattus norvegicus) (UniProt P04757+P09483+P12389+P12390+P12392+P43144+Q9JLB5+P12391+P43143+P20420+Q05941). Nature of the assay: % Decrease of Nicotinic acetylcholine receptor-bound radioactivity using cytisine as a radioligand. It counts as protein-complex assay. Set-up: scale not given: the % may be the effect or the level left. Summed up:
as §1

For assay [5], the target named is T1, Adenosine receptor A1 (Homo sapiens) (UniProt P30542).
T1 sequence (whole entry): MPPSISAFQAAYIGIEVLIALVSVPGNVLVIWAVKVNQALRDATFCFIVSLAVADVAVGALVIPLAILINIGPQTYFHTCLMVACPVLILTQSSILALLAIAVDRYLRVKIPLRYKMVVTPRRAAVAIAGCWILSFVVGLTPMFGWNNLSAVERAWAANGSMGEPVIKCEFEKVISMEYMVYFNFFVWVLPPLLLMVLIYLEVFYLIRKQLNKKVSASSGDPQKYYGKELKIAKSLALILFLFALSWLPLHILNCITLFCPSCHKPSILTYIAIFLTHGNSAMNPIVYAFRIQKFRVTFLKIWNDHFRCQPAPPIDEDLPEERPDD
The assay is described as follows: Percent decrease in adenosine-A1-receptor binding using CPDPX. Set-up: scale not given: the % may be the effect or the level left. Summed up:
as §1

The target of assay [6] is T2, 5-hydroxytryptamine receptor 1A (Homo sapiens) (UniProt P08908).
T2 sequence (whole entry): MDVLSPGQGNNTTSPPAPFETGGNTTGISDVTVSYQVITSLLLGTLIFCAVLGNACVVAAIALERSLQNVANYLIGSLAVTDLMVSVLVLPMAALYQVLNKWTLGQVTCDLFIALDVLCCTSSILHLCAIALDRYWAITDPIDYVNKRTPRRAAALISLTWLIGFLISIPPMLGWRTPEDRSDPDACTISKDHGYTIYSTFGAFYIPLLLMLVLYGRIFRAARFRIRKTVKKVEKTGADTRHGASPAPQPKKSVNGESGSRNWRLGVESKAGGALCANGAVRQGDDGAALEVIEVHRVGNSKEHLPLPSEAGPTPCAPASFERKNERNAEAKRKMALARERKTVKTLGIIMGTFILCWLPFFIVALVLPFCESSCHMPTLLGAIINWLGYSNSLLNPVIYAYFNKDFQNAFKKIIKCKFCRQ
The assay is described as follows: Percent decrease in 5-hydroxytryptamine 1A receptor binding using 8-OH-DPAT. Also noted: concentration or dose not given beside the values. An outline of the steps: as §1

Assay [7] addresses Adrenergic receptor alpha-1 (Homo sapiens) (UniProt P35348+P25100+P35368). The assay is described as follows: Percent decrease in Alpha-1 adrenergic receptor binding using prazosin. It counts as protein assay. Summed up: as §1
Assay [8] deals with T1, Adenosine receptor A1 (Homo sapiens). Nature of the assay: Percent decrease in Adenosine A1 receptor binding using CPDPX. Also noted: scale not given: the % may be the effect or the level left.
In assay [9] the target is Glutamate receptor ionotropic AMPA (Homo sapiens) (UniProt P48058+P42263+P42262+P42261). Nature of the assay: Percent decrease in Quisqualate receptor binding using AMPA. It counts as protein-complex assay. Also noted: scale not given: the % may be the effect or the level left. An outline of the steps: as §1
For a further assay, the target named is D(1A) dopamine receptor (Rattus norvegicus, UniProt P18901). The assay is described as follows: Binding affinity against Dopamine receptor D1 of rat striatal receptor using [3H]SCH-23390. An outline of the steps: (§2)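 Rat striatal receptor preparations were used, with [3H]SCH23390 for D1, [3H]spiperone for D2 and [3H]RP62203 for 5-HT2. Ki ([…]) was derived from competitive displacement of the radioligand, with n = 3–7.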

Assay [10] addresses D(1A) dopamine receptor (Rattus norvegicus) (UniProt P18901). Nature of the assay: Percent decrease of Dopamine receptor D1 binding using SCH-23390. Set-up: scale not given: the % may be the effect or the level left.
Assay [11] concerns the target Serotonin 2 (5-HT2) receptor (Rattus norvegicus, UniProt P30994+P08909+P14842). Nature of the assay: Binding affinity against 5-hydroxytryptamine 2 receptor in rat striatum using [3H]-RP62203. The assay is classed as tissue-based.
Another assay deals with D(2) dopamine receptor (Rattus norvegicus, UniProt P61169). Nature of the assay: Binding affinity against Dopamine receptor D2 of rat striatal mambranes using [3H]spiperone. Summed up:
as §2

Sequence of D(2) dopamine receptor (Rattus norvegicus) (P61169 whole entry): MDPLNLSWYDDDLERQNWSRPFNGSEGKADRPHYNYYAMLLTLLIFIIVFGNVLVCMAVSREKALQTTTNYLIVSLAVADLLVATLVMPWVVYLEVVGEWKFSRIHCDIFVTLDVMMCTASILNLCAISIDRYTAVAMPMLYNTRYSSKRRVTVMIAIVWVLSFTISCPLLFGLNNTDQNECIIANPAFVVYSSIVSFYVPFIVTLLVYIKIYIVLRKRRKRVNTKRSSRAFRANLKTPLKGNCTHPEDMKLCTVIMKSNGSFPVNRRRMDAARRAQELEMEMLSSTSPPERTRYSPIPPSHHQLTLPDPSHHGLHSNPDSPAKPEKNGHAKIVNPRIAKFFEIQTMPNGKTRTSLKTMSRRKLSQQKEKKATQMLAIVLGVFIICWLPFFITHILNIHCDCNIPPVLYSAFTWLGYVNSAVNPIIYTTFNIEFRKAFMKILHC
Sequence of Sulfonylurea receptors; K-ATP channels (Homo sapiens) (O60706 whole entry, looked up): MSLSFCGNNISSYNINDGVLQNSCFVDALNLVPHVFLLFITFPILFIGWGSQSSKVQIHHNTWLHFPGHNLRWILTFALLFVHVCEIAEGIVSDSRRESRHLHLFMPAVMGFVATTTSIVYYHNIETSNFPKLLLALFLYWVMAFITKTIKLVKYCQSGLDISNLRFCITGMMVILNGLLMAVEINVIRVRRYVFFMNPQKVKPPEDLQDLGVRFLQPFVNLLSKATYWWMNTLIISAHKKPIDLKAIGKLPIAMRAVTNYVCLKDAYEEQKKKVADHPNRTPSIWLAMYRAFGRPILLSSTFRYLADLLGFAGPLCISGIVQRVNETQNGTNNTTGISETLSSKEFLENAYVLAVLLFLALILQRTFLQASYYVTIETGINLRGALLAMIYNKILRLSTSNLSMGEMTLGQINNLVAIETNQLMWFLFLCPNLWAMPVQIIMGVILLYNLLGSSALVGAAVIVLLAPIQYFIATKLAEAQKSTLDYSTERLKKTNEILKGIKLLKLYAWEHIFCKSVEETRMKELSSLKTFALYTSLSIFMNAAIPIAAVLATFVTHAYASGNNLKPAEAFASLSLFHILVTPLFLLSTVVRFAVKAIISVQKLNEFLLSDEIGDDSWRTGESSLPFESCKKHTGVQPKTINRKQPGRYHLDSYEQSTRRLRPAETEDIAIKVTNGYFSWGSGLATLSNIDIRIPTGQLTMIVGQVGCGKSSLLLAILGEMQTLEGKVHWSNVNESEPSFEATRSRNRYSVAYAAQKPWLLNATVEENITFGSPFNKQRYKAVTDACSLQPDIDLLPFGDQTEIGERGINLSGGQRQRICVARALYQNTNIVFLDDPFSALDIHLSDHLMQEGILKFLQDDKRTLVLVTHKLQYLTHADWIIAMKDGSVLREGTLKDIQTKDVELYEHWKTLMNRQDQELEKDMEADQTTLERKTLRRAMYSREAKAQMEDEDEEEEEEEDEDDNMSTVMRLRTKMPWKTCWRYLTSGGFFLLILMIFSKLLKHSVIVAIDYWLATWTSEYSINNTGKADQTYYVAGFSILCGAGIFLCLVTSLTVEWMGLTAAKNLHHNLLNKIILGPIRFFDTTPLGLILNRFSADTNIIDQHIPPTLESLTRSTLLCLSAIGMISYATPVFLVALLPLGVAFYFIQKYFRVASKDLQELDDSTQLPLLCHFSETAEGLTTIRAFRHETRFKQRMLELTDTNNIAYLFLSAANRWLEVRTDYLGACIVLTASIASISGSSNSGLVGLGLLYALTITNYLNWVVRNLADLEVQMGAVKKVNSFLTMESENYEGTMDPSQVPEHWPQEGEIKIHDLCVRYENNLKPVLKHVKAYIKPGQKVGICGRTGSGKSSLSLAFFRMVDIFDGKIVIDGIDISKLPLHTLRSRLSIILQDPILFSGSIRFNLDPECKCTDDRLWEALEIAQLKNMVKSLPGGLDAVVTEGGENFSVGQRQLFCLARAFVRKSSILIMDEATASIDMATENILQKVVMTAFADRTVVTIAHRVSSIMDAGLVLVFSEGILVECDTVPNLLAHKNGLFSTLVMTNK
Sequence of Sulfonylurea receptors; K-ATP channels (Homo sapiens) (Q09428 whole entry, looked up): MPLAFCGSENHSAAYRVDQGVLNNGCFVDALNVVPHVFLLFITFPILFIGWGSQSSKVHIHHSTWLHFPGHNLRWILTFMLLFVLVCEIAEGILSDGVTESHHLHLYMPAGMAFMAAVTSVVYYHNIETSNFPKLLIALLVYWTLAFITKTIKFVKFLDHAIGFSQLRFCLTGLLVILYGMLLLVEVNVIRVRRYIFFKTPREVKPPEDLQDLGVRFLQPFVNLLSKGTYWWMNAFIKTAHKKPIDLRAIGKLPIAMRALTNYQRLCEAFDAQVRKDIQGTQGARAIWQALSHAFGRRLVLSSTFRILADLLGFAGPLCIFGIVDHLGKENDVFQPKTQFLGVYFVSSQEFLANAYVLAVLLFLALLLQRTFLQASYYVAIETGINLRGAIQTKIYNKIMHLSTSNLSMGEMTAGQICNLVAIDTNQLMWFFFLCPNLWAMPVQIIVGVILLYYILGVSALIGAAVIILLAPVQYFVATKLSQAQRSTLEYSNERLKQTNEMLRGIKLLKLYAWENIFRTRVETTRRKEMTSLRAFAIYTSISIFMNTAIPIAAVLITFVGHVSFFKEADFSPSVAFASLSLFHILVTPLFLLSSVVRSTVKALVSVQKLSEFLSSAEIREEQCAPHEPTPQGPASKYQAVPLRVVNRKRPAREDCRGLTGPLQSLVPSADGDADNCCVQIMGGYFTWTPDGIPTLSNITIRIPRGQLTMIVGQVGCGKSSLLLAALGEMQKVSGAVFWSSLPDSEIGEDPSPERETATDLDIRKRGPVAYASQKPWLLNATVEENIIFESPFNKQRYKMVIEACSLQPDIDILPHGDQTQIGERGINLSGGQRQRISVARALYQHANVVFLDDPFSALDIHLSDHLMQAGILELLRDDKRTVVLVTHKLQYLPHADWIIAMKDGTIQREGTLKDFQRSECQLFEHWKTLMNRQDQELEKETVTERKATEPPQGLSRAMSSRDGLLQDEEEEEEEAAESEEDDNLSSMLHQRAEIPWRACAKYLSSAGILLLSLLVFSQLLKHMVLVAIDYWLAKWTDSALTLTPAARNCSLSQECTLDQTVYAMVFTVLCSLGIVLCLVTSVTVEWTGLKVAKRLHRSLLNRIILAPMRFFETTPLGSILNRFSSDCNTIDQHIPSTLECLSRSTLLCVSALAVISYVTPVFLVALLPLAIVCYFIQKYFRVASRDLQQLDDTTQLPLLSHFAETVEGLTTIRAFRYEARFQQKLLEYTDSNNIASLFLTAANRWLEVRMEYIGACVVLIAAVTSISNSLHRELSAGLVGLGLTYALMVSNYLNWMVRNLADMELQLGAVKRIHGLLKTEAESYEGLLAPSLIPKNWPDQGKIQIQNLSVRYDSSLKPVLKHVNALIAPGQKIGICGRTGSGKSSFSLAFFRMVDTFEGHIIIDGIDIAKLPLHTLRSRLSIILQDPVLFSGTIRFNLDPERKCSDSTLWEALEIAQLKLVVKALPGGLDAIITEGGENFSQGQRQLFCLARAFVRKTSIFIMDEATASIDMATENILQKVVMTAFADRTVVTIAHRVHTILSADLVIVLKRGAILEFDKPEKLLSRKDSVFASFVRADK
Sequence of Sulfonylurea receptors; K-ATP channels (Homo sapiens) (Q14654 whole entry, looked up): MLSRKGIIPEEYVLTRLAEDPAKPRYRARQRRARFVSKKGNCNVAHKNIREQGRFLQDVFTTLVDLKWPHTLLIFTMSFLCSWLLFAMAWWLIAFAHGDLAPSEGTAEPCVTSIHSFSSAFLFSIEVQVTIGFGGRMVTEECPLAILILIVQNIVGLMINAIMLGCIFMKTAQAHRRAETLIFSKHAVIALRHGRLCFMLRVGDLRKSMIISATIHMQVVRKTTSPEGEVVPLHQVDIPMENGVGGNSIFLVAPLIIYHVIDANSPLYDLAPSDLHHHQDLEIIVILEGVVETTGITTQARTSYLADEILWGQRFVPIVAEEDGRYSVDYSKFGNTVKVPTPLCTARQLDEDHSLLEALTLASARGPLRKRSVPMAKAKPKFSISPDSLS
Sequence of Sulfonylurea receptors; K-ATP channels (Homo sapiens) (Q15842 whole entry, looked up): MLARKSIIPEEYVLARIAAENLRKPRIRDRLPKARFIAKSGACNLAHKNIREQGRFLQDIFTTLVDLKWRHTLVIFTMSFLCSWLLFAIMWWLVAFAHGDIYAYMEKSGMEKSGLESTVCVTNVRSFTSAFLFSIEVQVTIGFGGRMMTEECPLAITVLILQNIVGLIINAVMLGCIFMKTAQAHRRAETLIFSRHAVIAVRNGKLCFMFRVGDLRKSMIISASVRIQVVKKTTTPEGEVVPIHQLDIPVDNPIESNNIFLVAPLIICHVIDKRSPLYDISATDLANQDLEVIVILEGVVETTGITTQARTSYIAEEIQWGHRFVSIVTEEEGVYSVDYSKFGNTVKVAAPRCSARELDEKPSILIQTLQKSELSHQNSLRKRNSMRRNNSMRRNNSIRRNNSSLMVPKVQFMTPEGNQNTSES
Sequence of D(1A) dopamine receptor (P18901 whole entry): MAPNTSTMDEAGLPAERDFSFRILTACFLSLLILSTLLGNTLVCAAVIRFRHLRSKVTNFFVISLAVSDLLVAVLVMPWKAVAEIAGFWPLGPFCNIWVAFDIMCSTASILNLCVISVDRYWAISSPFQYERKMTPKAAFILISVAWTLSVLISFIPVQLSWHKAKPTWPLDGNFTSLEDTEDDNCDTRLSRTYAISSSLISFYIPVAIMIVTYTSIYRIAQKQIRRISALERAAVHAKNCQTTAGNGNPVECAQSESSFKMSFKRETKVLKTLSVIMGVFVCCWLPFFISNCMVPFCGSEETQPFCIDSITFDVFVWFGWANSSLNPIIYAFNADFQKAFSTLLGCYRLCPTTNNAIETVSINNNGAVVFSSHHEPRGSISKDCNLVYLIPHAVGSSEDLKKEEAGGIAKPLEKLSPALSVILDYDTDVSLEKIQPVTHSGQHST
Sequence of D(1A) dopamine receptor (Rattus norvegicus) (P18901 whole entry, looked up): as the sequence (P18901 whole entry) above
Sequence of D(2) dopamine receptor (P61169 whole entry): as the sequence (P61169 whole entry) above

As for `c1ccc2c3c([nH]c2c1)C1c2[nH]c4ccccc4c2CCN1CC3`, the Activity in assay [1] was -51%; in assay [2], 7%; in assay [3], 0%; in [4], 1%; in assay [5] it was 17%; in assay [6] it was -25%. In addition, in assay [7], the Decrease is -88%.
A word on the Ki: it is a dissociation constant, usually derived from enzyme kinetics or from competition with a known ligand. `CN1CCc2ccccc2Cc2[nH]c3ccccc3c2CC1`: the Activity in [2] is 10%; in assay [3], 6%; in assay [8] it was 5%; in [9], -3%; in [4], -3%; in assay [10], -99%. Besides, the Activity in assay [6] was -72%. Besides, the Ki at D(1A) dopamine receptor turned out to be 0.08 nM; in assay [11] it was 20 nM; on D(2) dopamine receptor it was 6 nM. The Decrease in assay [7] is -97%.
`c1ccc2c(c1)CCN1CCc3c([nH]c4ccccc34)C21` (configuration not stated): the Activity in assay [1] was -19%; in assay [2], 12%; in assay [3], 0%; in assay [4], 0%; in assay [5] it was 13%; in [6] it was -12%. The Decrease in [7] is -82%.
As to `COc1cc2c(cc1OC)C1c3[nH]c4ccccc4c3CCN1CC2` (configuration not stated), the Activity in assay [1] is -11%; in [2], 11%; in assay [3], 6%; in assay [4], -4%; in assay [5], 26%; in assay [6] it was -21%. Also, the Decrease in [7] is -94%.
